Reference: ChEMBL document CHEMBL1137395, “Synthesis and antiviral activity of 5-substituted cytidine analogues: identification of a potent inhibitor of viral RNA-dependent RNA polymerases” (J Med Chem, 2006)
The source made the active and inactive calls. The rule behind the calls is not given here.

Experiments:
HeLa = test: Viability of human HeLa S3 cells; type: functional; set-up: concentration or dose not given beside the values
Outline: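 HeLa S3 cells exposed to compound for 7 h, then allowed to recover without compound for 24 h; viability recorded at four concentrations.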

Enterovirus C = test: Antiviral activity against poliovirus in HeLa S3 cells assessed as reduction in viral titer; type: functional, organism-based
Outline: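 HeLa S3 cells pretreated with compound 1 h, then infected with 10⁶ PFU poliovirus (high MOI); after 15 min adsorption, fresh medium containing compound added and infection run a further 6 h. Cell-associated virus titered by plaque assay.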

Coxsackievirus B3 = test: Antiviral activity against coxsackievirus B3 in HeLa S3 cells assessed as reduction in viral titer; type: functional, organism-based
Outline: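 HeLa S3 cells were pretreated with compound for 1 h, then infected with 10⁶ PFU CVB3 (high MOI). After 15 min of virus association, fresh medium containing compound was added and infection continued for 6 h. Cell-associated virus was titered by plaque assay. Cytotoxicity was checked separately after 7 h of treatment plus 24 h of recovery without compound.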

Genome polyprotein = Genome polyprotein (Human poliovirus 1 Mahoney, UniProt P03300); test: Binding affinity to poliovirus RNA dependent RNA polymerase; set-up: species or system Enterovirus C
Outline: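 Purified poliovirus RdRP complexed with ³²P end-labeled symmetrical 10-mer RNA primer-template (S/S–G); nucleotide incorporation opposite G followed, products separated by denaturing PAGE; Kd and kpol derived from incorporation kinetics.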

Human alphaherpesvirus 1 = test: Antiviral activity against herpes simplex virus 1; type: functional, organism-based
Human alphaherpesvirus 2 = test: Antiviral activity against herpes simplex virus 2; type: functional, organism-based
[1] = tested on: Human immunodeficiency virus 1; test: Antiviral activity against HIV1; type: functional, organism-based

Genome polyprotein, sequence (P03300 1749-2209 limits assumed): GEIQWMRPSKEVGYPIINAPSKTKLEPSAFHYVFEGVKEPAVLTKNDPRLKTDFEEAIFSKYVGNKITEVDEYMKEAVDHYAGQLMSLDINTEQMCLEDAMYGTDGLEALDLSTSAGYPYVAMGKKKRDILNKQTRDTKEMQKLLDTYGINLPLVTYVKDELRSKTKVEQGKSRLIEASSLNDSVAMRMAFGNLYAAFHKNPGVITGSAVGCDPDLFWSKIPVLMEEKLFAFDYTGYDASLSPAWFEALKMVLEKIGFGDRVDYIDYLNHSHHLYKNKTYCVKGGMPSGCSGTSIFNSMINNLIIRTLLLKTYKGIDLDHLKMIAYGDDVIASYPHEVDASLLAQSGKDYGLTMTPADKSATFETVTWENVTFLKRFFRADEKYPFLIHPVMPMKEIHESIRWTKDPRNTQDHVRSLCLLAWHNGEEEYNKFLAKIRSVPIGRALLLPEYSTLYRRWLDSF

SMILES	Activity (HeLa)	Activity (Enterovirus C)	Activity (Coxsackievirus B3)	further results
Nc1nc(=O)n([C@@H]2O[C@H](CO)[C@@H](O)[C@H]2O)cc1[N+](=O)[O-]	80%	Active	Active	
Nc1nc(=O)n([C@H]2C[C@H](O)[C@@H](CO)O2)cc1O	82%	inactive	inactive	
Nc1nc(=O)n([C@@H]2O[C@H](CO[P@@](=O)(O)O[P@](=O)(O)OP(=O)(O)O)[C@@H](O)[C@H]2O)cc1[N+](=O)[O-]				Kd (Genome polyprotein): 1080 nM
NC(=O)c1ncn([C@@H]2O[C@H](CO)[C@@H](O)[C@H]2O)n1 [RIBAVIRIN]	70%	Dose-dependent effect	Dose-dependent effect	
Nc1nc(=O)n([C@H]2C[C@H](O)[C@@H](CO)O2)cc1Br	93%	inactive	inactive	
Nc1nc(=O)n([C@@H]2O[C@H](CO)[C@@H](O)[C@H]2O)cc1O	36%			
Nc1nc(=O)n([C@H]2C[C@H](O)[C@@H](CO)O2)cc1[N+](=O)[O-]				Activity (Human alphaherpesvirus 1): Active; Activity (Human alphaherpesvirus 2): Active; Activity [1]: Active
Nc1nc(=O)n([C@@H]2O[C@H](CO)[C@@H](O)[C@H]2O)cc1Br	63%			
Nc1cn([C@@H]2O[C@H](CO)[C@@H](O)[C@H]2O)c(=O)nc1N	62%	Active	Active	
